Measured values reported in ChEMBL document CHEMBL1649395, “Synthesis and antibacterial activity of novel ketolides with 11,12-sulfur contained aryl alkyl side chains” (2011).
Values after ≈ are worked out from the molar mass of the structure shown.

What was measured:
Assay type in all cases: functional
Streptococcus pneumoniae [1] = experiment: Antibacterial activity against erythromycin-susceptible Streptococcus pneumoniae 07H252 by broth microdilution method
Method in brief: (§1)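 Strains were ATCC reference strains or clinical isolates from China's national antimicrobial resistance surveillance network (MOHNARIN). In vitro activity was measured by broth microdilution following NCCLS recommendations. Results are reported as minimum inhibitory concentration (MIC) in mg/L.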

Staphylococcus aureus [2] = experiment: Antibacterial activity against methicillin-susceptible Staphylococcus aureus ATCC 29213 by broth microdilution method; method in brief: as §1
Staphylococcus aureus [3] = experiment: Antibacterial activity against methicillin-susceptible Staphylococcus aureus ANS46 by broth microdilution method; method in brief: as §1
[4] = system: Staphylococcus epidermidis; experiment: Antibacterial activity against methicillin-susceptible Staphylococcus epidermidis 07C134 by broth microdilution method
Method in brief: (§2)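 Clinical isolates were supplied by China's Ministry of Health National Antimicrobial Resistance Investigation Net (MOHNARIN). Activity was reported as minimum inhibitory concentration (MIC), determined by broth microdilution following NCCLS recommendations.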

[5] = system: Staphylococcus epidermidis; experiment: Antibacterial activity against methicillin-susceptible Staphylococcus epidermidis 07T202 by broth microdilution method; method in brief: as §1
[6] = system: Staphylococcus epidermidis; experiment: Antibacterial activity against methicillin-resistant Staphylococcus epidermidis 07R066 by broth microdilution method; method in brief: as §2
[7] = system: Staphylococcus epidermidis; experiment: Antibacterial activity against methicillin-resistant Staphylococcus epidermidis 07A066 by broth microdilution method; method in brief: as §2
Streptococcus pyogenes [8] = experiment: Antibacterial activity against erythromycin-susceptible Streptococcus pyogenes 07U084 by broth microdilution method; method in brief: as §1
Streptococcus pyogenes [9] = experiment: Antibacterial activity against erythromycin-susceptible Streptococcus pyogenes 07U086 by broth microdilution method; method in brief: as §1
Streptococcus pyogenes [10] = experiment: Antibacterial activity against erythromycin-resistant Streptococcus pyogenes 03-233 by broth microdilution method; method in brief: as §2
Streptococcus pyogenes [11] = experiment: Antibacterial activity against erythromycin-resistant Streptococcus pyogenes 01-533 by broth microdilution method; method in brief: as §2
Streptococcus pneumoniae [12] = experiment: Antibacterial activity against erythromycin-susceptible Streptococcus pneumoniae ATCC 49619 by broth microdilution method; method in brief: as §1
Streptococcus pneumoniae [13] = experiment: Antibacterial activity against erythromycin-resistant Streptococcus pneumoniae 07D201 by broth microdilution method; method in brief: as §2
Streptococcus pneumoniae [14] = experiment: Antibacterial activity against erythromycin-resistant Streptococcus pneumoniae 07P390 by broth microdilution method; method in brief: as §2
Haemophilus influenzae [15] = experiment: Antibacterial activity against erythromycin-susceptible Haemophilus influenzae ATCC 49247 by broth microdilution method; method in brief: as §1
Haemophilus influenzae [16] = experiment: Antibacterial activity against erythromycin-susceptible Haemophilus influenzae 07O114 by broth microdilution method; method in brief: as §1
Haemophilus influenzae [17] = experiment: Antibacterial activity against erythromycin-susceptible Haemophilus influenzae 07O339 by broth microdilution method; method in brief: as §1
Haemophilus influenzae [18] = experiment: Antibacterial activity against erythromycin-susceptible Haemophilus influenzae 07O394 by broth microdilution method; method in brief: as §1

| Compound | MIC (Streptococcus pneumoniae [1]) | MIC (Staphylococcus aureus [2]) | MIC (Staphylococcus aureus [3]) | MIC [4] | MIC [5] | MIC [6] | MIC [7] | MIC (Streptococcus pyogenes [8]) | MIC (Streptococcus pyogenes [9]) | MIC (Streptococcus pyogenes [10]) | MIC (Streptococcus pyogenes [11]) | MIC (Streptococcus pneumoniae [12]) | MIC (Streptococcus pneumoniae [13]) | MIC (Streptococcus pneumoniae [14]) | MIC (Haemophilus influenzae [15]) | MIC (Haemophilus influenzae [16]) | MIC (Haemophilus influenzae [17]) | MIC (Haemophilus influenzae [18]) |
| --- | --- | --- | --- | --- | --- | --- | --- | --- | --- | --- | --- | --- | --- | --- | --- | --- | --- | --- |
| CC[C@H]1OC(=O)[C@H](C)C(=O)[C@H](C)[C@@H](O[C@@H]2O[C@H](C)C[C@H](N(C)C)[C@H]2O)[C@@](C)(OC)C[C@@H](C)C(=O)[C@H](C)[C@H]2N(CCCSc3nccs3)C(=O)O[C@]12C | 0.5 µg/mL (≈ 0.649 µM) | 0.125 µg/mL (≈ 0.162 µM) | > 32 µg/mL | 0.125 µg/mL (≈ 0.162 µM) | > 32 µg/mL | 0.062 µg/mL (≈ 0.0805 µM) | 0.125 µg/mL (≈ 0.162 µM) | ≤ 0.016 µg/mL | ≤ 0.016 µg/mL | > 32 µg/mL | 0.5 µg/mL (≈ 0.649 µM) | 0.031 µg/mL (≈ 0.0403 µM) | > 32 µg/mL | 0.25 µg/mL (≈ 0.325 µM) | 4 µg/mL (≈ 5.19 µM) | 4 µg/mL (≈ 5.19 µM) | 4 µg/mL (≈ 5.19 µM) | 4 µg/mL (≈ 5.19 µM) |
| CC[C@H]1OC(=O)[C@H](C)C(=O)[C@H](C)[C@@H](O[C@@H]2O[C@H](C)C[C@H](N(C)C)[C@H]2O)[C@@](C)(OC)C[C@@H](C)C(=O)[C@H](C)[C@H]2N(CCCSc3nnnn3C)C(=O)O[C@]12C | 8 µg/mL (≈ 10.4 µM) | 0.25 µg/mL (≈ 0.325 µM) | > 32 µg/mL | 0.25 µg/mL (≈ 0.325 µM) | > 32 µg/mL | > 32 µg/mL | 1 µg/mL (≈ 1.3 µM) | 0.062 µg/mL (≈ 0.0806 µM) | 0.062 µg/mL (≈ 0.0806 µM) | > 32 µg/mL | 1 µg/mL (≈ 1.3 µM) | 0.031 µg/mL (≈ 0.0403 µM) | > 32 µg/mL | 0.5 µg/mL (≈ 0.65 µM) | 8 µg/mL (≈ 10.4 µM) | 8 µg/mL (≈ 10.4 µM) | 8 µg/mL (≈ 10.4 µM) | 8 µg/mL (≈ 10.4 µM) |
| CC[C@H]1OC(=O)[C@H](C)C(=O)[C@H](C)[C@@H](O[C@@H]2O[C@H](C)C[C@H](N(C)C)[C@H]2O)[C@@](C)(OC)C[C@@H](C)C(=O)/C(C)=C/[C@]1(C)OC(=O)NCCCSc1nc2cc([N+](=O)[O-])ccc2[nH]1 | – | 1 µg/mL (≈ 1.18 µM) | > 16 µg/mL | 1 µg/mL (≈ 1.18 µM) | > 16 µg/mL | 1 µg/mL (≈ 1.18 µM) | 1 µg/mL (≈ 1.18 µM) | 0.125 µg/mL (≈ 0.147 µM) | 0.125 µg/mL (≈ 0.147 µM) | – | – | 0.125 µg/mL (≈ 0.147 µM) | – | – | 16 µg/mL (≈ 18.9 µM) | 16 µg/mL (≈ 18.9 µM) | > 16 µg/mL | > 16 µg/mL |
| CC[C@H]1OC(=O)[C@H](C)C(=O)[C@H](C)[C@@H](O[C@@H]2O[C@H](C)C[C@H](N(C)C)[C@H]2O)[C@@](C)(OC)C[C@@H](C)C(=O)[C@H](C)[C@H]2N(CCCSc3nc4ccccc4[nH]3)C(=O)O[C@]12C | – | 0.125 µg/mL (≈ 0.156 µM) | > 16 µg/mL | 0.062 µg/mL (≈ 0.0772 µM) | > 16 µg/mL | 0.062 µg/mL (≈ 0.0772 µM) | 0.125 µg/mL (≈ 0.156 µM) | 0.016 µg/mL (≈ 0.0199 µM) | 0.016 µg/mL (≈ 0.0199 µM) | – | – | 0.016 µg/mL (≈ 0.0199 µM) | – | – | 4 µg/mL (≈ 4.98 µM) | 2 µg/mL (≈ 2.49 µM) | 2 µg/mL (≈ 2.49 µM) | 2 µg/mL (≈ 2.49 µM) |
| CC[C@H]1OC(=O)[C@H](C)C(=O)[C@H](C)[C@@H](O[C@@H]2O[C@H](C)C[C@H](N(C)C)[C@H]2O)[C@@](C)(OC)C[C@@H](C)C(=O)[C@H](C)[C@H]2N(CCCSc3nc4cc(OC)ccc4s3)C(=O)O[C@]12C | – | 0.5 µg/mL (≈ 0.588 µM) | > 16 µg/mL | 0.25 µg/mL (≈ 0.294 µM) | 16 µg/mL (≈ 18.8 µM) | 0.25 µg/mL (≈ 0.294 µM) | 0.5 µg/mL (≈ 0.588 µM) | 0.062 µg/mL (≈ 0.0729 µM) | 0.062 µg/mL (≈ 0.0729 µM) | – | – | 0.125 µg/mL (≈ 0.147 µM) | – | – | 16 µg/mL (≈ 18.8 µM) | 16 µg/mL (≈ 18.8 µM) | 16 µg/mL (≈ 18.8 µM) | 16 µg/mL (≈ 18.8 µM) |
| CCCc1cnc(SCCCN2C(=O)O[C@]3(C)[C@@H](CC)OC(=O)[C@H](C)C(=O)[C@H](C)[C@@H](O[C@@H]4O[C@H](C)C[C@H](N(C)C)[C@H]4O)[C@@](C)(OC)C[C@@H](C)C(=O)[C@H](C)[C@@H]23)nc1 | – | 0.5 µg/mL (≈ 0.62 µM) | > 16 µg/mL | 0.5 µg/mL (≈ 0.62 µM) | > 16 µg/mL | 0.5 µg/mL (≈ 0.62 µM) | 1 µg/mL (≈ 1.24 µM) | 0.125 µg/mL (≈ 0.155 µM) | 0.125 µg/mL (≈ 0.155 µM) | – | – | 0.125 µg/mL (≈ 0.155 µM) | – | – | 16 µg/mL (≈ 19.8 µM) | 16 µg/mL (≈ 19.8 µM) | 16 µg/mL (≈ 19.8 µM) | 16 µg/mL (≈ 19.8 µM) |
| CC[C@H]1OC(=O)[C@H](C)C(=O)[C@H](C)[C@@H](O[C@@H]2O[C@H](C)C[C@H](N(C)C)[C@H]2O)[C@@](C)(OC)C[C@@H](C)C(=O)[C@H](C)[C@H]2N(CCCSc3ccccn3)C(=O)O[C@]12C | – | 0.125 µg/mL (≈ 0.164 µM) | > 16 µg/mL | 0.125 µg/mL (≈ 0.164 µM) | > 16 µg/mL | 0.125 µg/mL (≈ 0.164 µM) | 0.125 µg/mL (≈ 0.164 µM) | 0.016 µg/mL (≈ 0.0209 µM) | 0.016 µg/mL (≈ 0.0209 µM) | – | – | 0.016 µg/mL (≈ 0.0209 µM) | – | – | 8 µg/mL (≈ 10.5 µM) | 8 µg/mL (≈ 10.5 µM) | 4 µg/mL (≈ 5.24 µM) | 8 µg/mL (≈ 10.5 µM) |
